The source of these data is article PMC4775309 (Biochemistry, 2016).

Holding throughout (assay): Fluorescence quenching binding assay, NADPH-free apoenzyme
One test addresses wild-type EryKR1 (Saccharopolyspora erythraea, UniProt Q03131). An outline of the steps:
(§1)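 Cofactor removed by dialysis, 36 h, against 50 mM potassium phosphate pH 7.5 with 1 M KBr, 5 mM EDTA and 10% glycerol, then 36 h into 50 mM sodium phosphate pH 7.5 with 10% glycerol. Apoenzyme (1 μM) titrated with (±)-2-methyl-3-ketopentanoyl-SNAC (0–50 mM final), 20 min at room temperature. Fluorescence read at pH 7.2 and 30 °C (ex 280, em 338 nm). Quenching (Fapo−Fobs) fitted to a one-site saturation model for Kd.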

In a further test the target is T1, wild-type PicKR3^0 (Streptomyces venezuelae, UniProt Q9ZGI4).
T1 sequence (Q9ZGI4 1150-1343 limits assumed): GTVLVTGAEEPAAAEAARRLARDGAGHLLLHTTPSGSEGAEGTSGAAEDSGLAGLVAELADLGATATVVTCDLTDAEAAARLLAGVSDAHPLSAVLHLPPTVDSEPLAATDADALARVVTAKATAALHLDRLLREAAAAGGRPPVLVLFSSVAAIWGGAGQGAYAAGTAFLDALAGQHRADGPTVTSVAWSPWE
An outline of the steps:
as §1

The next test addresses T2, wild-type EryKR3^0 (Saccharopolyspora erythraea, UniProt Q03132).
T2 sequence (Q03132 1132-1297 limits assumed): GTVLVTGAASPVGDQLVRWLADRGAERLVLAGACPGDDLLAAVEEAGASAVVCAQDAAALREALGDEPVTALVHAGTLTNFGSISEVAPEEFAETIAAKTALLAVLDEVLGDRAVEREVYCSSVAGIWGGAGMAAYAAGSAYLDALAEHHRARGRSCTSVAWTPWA
The essentials: as §1

wild-type EryKR1, sequence (Q03131 1613-1790 limits assumed): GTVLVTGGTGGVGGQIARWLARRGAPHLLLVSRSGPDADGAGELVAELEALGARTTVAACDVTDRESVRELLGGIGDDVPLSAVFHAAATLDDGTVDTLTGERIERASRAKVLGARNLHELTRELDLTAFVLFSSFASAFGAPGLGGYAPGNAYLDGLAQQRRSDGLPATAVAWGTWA

The Kd is the constant that tells how readily two partners part at equilibrium. Consider `CCC(=O)C(C)C(=O)SCCNC(C)=O` (racemic) [compound 1, (±)-2-methyl-3-ketopentanoyl-N-acetycysteamine (SNAC) thioester], for which the Kd is 7.7 ± 0.4 mM on wild-type EryKR1, 5 ± 0.3 mM on wild-type PicKR3^0 and 8 ± 0.4 mM on wild-type EryKR3^0.
